Results reported in PubChem BioAssay.
Active and inactive are the calls of the source.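 The calls were made as follows, unless noted: active = viability loss from added drug above about 55%, and viability with drug at most 40%, in both replicates (limit read from the data, passing the limit was not always enough); inconclusive = both conditions met in only one replicate; inactive = neither replicate meets both conditions.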

What was measured:
[1] = reducers of endogenous Her2 protein level, primary screen, SKBR3 breast tumor cells, AlphaScreen, ATP viability (AID 461;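 active = Her2 level under about 52% in both replicate screens, with viability over 70% of control, limit read from the data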;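 as to Her2 level: lower value means less Her2 protein in the cells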;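 as to viability: percent of carrier control wells set as 100% viability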); conditions: 18-24 h, measured here: SKBR3 viability, ATP luminescence, at 10 µM
[2] = molecular target: Receptor tyrosine-protein kinase erbB-2 (Homo sapiens) (UniProt P04626); experiment: as above; conditions: 18-24 h, at 10 µM, stronger effect = lower value
Chain of Receptor tyrosine-protein kinase erbB-2 (Homo sapiens) (P04626 whole entry, looked up): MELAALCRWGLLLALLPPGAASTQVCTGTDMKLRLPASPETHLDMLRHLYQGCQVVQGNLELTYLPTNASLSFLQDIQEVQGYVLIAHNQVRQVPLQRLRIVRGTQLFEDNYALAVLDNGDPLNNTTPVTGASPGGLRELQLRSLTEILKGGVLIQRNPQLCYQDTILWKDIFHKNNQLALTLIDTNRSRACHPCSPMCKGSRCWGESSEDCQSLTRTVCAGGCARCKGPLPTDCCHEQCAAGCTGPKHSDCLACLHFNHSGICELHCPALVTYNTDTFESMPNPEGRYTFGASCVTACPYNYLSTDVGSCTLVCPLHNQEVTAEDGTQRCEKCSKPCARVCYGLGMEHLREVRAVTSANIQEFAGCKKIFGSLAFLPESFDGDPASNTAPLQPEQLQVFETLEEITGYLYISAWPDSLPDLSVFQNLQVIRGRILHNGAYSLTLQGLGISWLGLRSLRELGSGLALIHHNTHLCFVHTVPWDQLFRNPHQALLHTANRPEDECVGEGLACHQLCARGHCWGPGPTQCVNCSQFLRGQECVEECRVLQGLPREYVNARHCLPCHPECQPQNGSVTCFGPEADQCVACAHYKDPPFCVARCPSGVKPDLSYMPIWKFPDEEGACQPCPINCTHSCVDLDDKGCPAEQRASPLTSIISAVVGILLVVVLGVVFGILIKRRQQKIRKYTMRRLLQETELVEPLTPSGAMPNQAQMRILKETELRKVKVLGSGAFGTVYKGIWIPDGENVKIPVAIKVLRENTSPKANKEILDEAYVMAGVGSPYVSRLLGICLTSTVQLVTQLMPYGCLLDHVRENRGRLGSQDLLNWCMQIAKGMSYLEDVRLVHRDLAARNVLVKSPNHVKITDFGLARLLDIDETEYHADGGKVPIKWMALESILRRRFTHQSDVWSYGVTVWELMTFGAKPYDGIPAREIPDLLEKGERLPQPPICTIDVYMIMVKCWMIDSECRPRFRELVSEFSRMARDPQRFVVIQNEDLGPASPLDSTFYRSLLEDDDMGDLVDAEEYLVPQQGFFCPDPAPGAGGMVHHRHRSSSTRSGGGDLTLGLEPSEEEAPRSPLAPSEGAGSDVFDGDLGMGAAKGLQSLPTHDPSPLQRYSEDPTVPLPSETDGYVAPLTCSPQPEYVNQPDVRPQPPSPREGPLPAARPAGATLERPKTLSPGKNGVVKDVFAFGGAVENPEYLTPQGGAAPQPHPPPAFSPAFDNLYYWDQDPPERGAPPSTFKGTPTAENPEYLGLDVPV

[3] = SK-BR-3 cell growth inhibitors, pilot screen, 24 h, human (AID 572;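 active = viability at or below 10% of carrier control in both of two separate runs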;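 also: compound exposure lasted between 18 and 24 h rather than exactly 24 h; 100% = carrier-treated control wells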); conditions: SK-BR-3 viability, CellTiter-Glo luminescence, at 10 µM, stronger effect = lower value
[4] = HUVEC growth inhibition – cell-based, human, primary screen (AID 575;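 active = viability at or below 30% in both replicate assays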;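 also: 100% = median of untreated cell wells with 0.1% DMSO on each plate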); conditions: HUVEC proliferation, CellTiter-Glo luminescence, 72 h; at 10 µM; stronger effect = lower value
In short: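 Material: primary human umbilical vein endothelial cells / Schedule: 72 h exposure, 37 °C, 5% CO2, 30 min RT equilibration / Signal: ATP-based CellTiter-Glo luminescent read / Read-out basis: percent of median DMSO-control luminescence / Control set: 32 DMSO-only cell-control wells (high), 32 MePR drug-control wells (low) per plate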

[5] = growth inhibitors of H69AR lung tumor, primary screen, human, duplicate replicates (AID 580;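 active = viability at or under a set limit in both replicates, limit being median viability minus 3 SD, cut at about 48% in these data, passing the limit was not always enough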;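 also: 100% = mean luminescence of untreated wells and 0% = no signal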); conditions: H69AR lung tumor cells viability, ATP luminescence, 72 h; at 10 µM; stronger effect = lower value
[6] = reversal of MRP1-mediated doxorubicin resistance, pilot screen, H69AR cells, doxorubicin co-treatment (AID 601); conditions: CellTiter-Glo, 72 h, at 10 µM; for differential viability (reversal): stronger effect = higher value
[7] = 384-well plate pilot, post-Golgi transport modulator project, inhibition of yeast transport mutant growth (AID 636; in the data active = inhibition above about 31%); conditions: absorbance 615 nm, about 18 h, stronger effect = higher value
[8] = growth suppression of yeast trafficking mutant, preliminary HTS, modulators of trafficking downstream of Golgi apparatus project, 1536-format plate, OD 615 nm (AID 637; in the data active = inhibition above about 30%); conditions: yeast transport mutant growth, absorbance 615 nm, 18 h; stronger effect = higher value
[9] = H69AR cells + 2 uM doxorubicin, measured here: viability with 2 uM doxorubicin, stronger effect = lower value
[10] = H69AR cells, compound alone cytotoxicity

Structure (SMILES)	viability [1] [%]	Her2 level [2]	viability [3]	viability [4]	viability [5]	differential viability (reversal) ([6]; H69AR cells + 2 uM doxorubicin)	viability [6, 9] [%]	viability [6, 10] [%]	inhibition [7]	inhibition [8]
Cc1cc(C)cc(NC(=O)C2CCCN(c3nccc(C)n3)C2)c1 (stereo not given)	85	101% (inactive)	85% (inactive)	84% (inactive)	104% (inactive)	12.9% (inactive)	91.1	104	0.91% (inactive)	-5.25% (inactive)
C/C(=N\O)C(=O)NCc1ccccn1	102	134% (inactive)	102% (inactive)	85.3% (inactive)	92.2% (inactive)	-4.16% (inactive)	96.4	92.2	4.61% (inactive)	11.2% (inactive)
CCCCn1nnc(NC(=O)Cc2ccc(Cl)cc2)n1	112	134% (inactive)	112% (inactive)	106% (inactive)	90% (inactive)	17.9% (inactive)	72.1	90	-3.9% (inactive)	-3.5% (inactive)
CCOc1ccc(NC(=O)c2ccccc2O)cc1	87.5	87.5% (inactive)	87.5% (inactive)	90.4% (inactive)	101% (inactive)	10.1% (inactive)	90.5	101	-1.22% (inactive)	-2.7% (inactive)
O=C(NCc1cccnc1)c1ccccc1Br	110	98.5% (inactive)	110% (inactive)	115% (inactive)	95.1% (inactive)	0.945% (inactive)	94.2	95.1	-5.87% (inactive)	-2.42% (inactive)
O=C(NCC1COc2ccccc2O1)c1ccccc1 (stereo not given)	79	95% (inactive)	79% (inactive)	113% (inactive)	92.9% (inactive)	2.58% (inactive)	90.4	92.9	-4.27% (inactive)	0.33% (inactive)
O=C(CN(Cc1ccc2c(c1)OCO2)C(=O)CNS(=O)(=O)c1ccccc1)NCc1ccco1	97	86.5% (inactive)	97% (inactive)	107% (inactive)	99.4% (inactive)	2.35% (inactive)	97	99.4	0.41% (inactive)	-1.31% (inactive)
C=CCNC(=O)c1cccc(Br)c1	92	94% (inactive)	92% (inactive)	89.4% (inactive)	92% (inactive)	-9.44% (inactive)	101	92	9.59% (inactive)	5.08% (inactive)
COc1cccc(C2=Nn3c(nnc3-c3ccccc3O)SC2)c1	100	61% (inactive)	100% (inactive)	89.4% (inactive)	67.2% (inactive)	-18.5% (inactive)	85.7	67.2	-3.16% (inactive)	-2.83% (inactive)
CC1=C(C(=O)Nc2ccccc2)C(c2cccs2)C(C#N)=C(SCC#N)N1 (stereo not given)	104	96.5% (inactive)	104% (inactive)	64% (inactive)	82.8% (inactive)	-13.4% (inactive)	96.2	82.8	-0.4% (inactive)	19.2% (inactive)
C[C@@H]1C[C@H](O)c2cc(Cl)ccc2N1	104	88.5% (inactive)	104% (inactive)	86.1% (inactive)	87.1% (inactive)	7.69% (inactive)	79.4	87.1	-5.84% (inactive)	-3.33% (inactive)
COC(=O)Nc1ccccc1C(=O)N1CCCCC1	100	93% (inactive)	100% (inactive)	95.8% (inactive)	99% (inactive)	6.15% (inactive)	92.9	99	-5.33% (inactive)	-0.49% (inactive)
CCN1C(=O)Cc2cc(S(=O)(=O)N3CCOCC3)ccc21	105	110% (inactive)	105% (inactive)	96.1% (inactive)	98% (inactive)	-2.08% (inactive)	100	98	-6.4% (inactive)	-0.63% (inactive)
Cc1cccc(N2C(=O)CC(Sc3nc(C)c4c(n3)CCCC4)C2=O)c1 (stereo not given)	80.5	128% (inactive)	80.5% (inactive)	102% (inactive)	90.3% (inactive)	-0.055% (inactive)	90.3	90.3	-0.27% (inactive)	27.5% (inactive)
Cc1onc(-c2c(Cl)cccc2Cl)c1C(N)=O	103	116% (inactive)	103% (inactive)	100% (inactive)	106% (inactive)	13.6% (inactive)	92.5	106	-2.03% (inactive)	-5.08% (inactive)
COc1cc2c(cc1OC)-c1cc(OCc3cccnc3)nc(=O)n1CC2	92	106% (inactive)	92% (inactive)	99.7% (inactive)	92.9% (inactive)	2.05% (inactive)	90.8	92.9	-3.73% (inactive)	9.19% (inactive)
COc1ccccc1C(=O)N1CCN(C(=O)c2ccncc2)CC1	122	106% (inactive)	122% (inactive)	88.6% (inactive)	103% (inactive)	13.7% (inactive)	89.2	103	-3.73% (inactive)	4.35% (inactive)
O=C(NCCCCNC(=O)c1c(F)c(F)c(F)c(F)c1F)c1c(F)c(F)c(F)c(F)c1F	98.5	76.5% (inactive)	98.5% (inactive)	97.2% (inactive)	89.4% (inactive)	10.4% (inactive)	78.9	89.4	-6.27% (inactive)	-3.17% (inactive)
Cn1nnnc1SCC(=O)N1CCN(c2cccc(Cl)c2)CC1	108	89% (inactive)	108% (inactive)	97.2% (inactive)	85.6% (inactive)	8.05% (inactive)	77.5	85.6	-1.43% (inactive)	-1.11% (inactive)
c1ccc(CCNc2ccc3nncn3n2)cc1	82	89.5% (inactive)	82% (inactive)	95.6% (inactive)	86.5% (inactive)	3.48% (inactive)	83	86.5	-2.53% (inactive)	0.98% (inactive)
CCOc1ccc(C(=O)Nc2ccc(N3CCN(C)CC3)cc2)cc1Br	114	93% (inactive)	114% (inactive)	2.57% (active)	81.8% (inactive)	10.2% (inactive)	71.7	81.8	-4.67% (inactive)	12.1% (inactive)
Cc1ccnc(SCCn2c(N3CCCCC3)nc3c2c(=O)n(C)c(=O)n3C)n1	76.5	88.5% (inactive)	76.5% (inactive)	93.9% (inactive)	91.2% (inactive)	3% (inactive)	88.2	91.2	-5.66% (inactive)	-3% (inactive)
Cc1c(C(=O)OC(C)C)[nH]c2c1C(=O)CCC2	96.5	104% (inactive)	96.5% (inactive)	102% (inactive)	106% (inactive)	12.9% (inactive)	93	106	0.39% (inactive)	-6.29% (inactive)
CCOC(=O)c1c(C)n(C)c2ccc(OC)c(NC(=O)CCN3CCSCC3)c12	122	91.5% (inactive)	122% (inactive)	96.7% (inactive)	83.5% (inactive)	-1.65% (inactive)	85.1	83.5	-2.89% (inactive)	-2.74% (inactive)
O=C(NCc1cccnc1)C1c2ccccc2C(=O)N1Cc1ccco1 (stereo not given)	94.5	91% (inactive)	94.5% (inactive)	92% (inactive)	92.9% (inactive)	11.6% (inactive)	81.3	92.9	-1.56% (inactive)	-3.65% (inactive)
Cc1cccc(C)c1NC(=O)CS(=O)CC(=O)NC1CCCc2ccccc21 (stereo not given)	96.5	82.5% (inactive)	96.5% (inactive)	103% (inactive)	88.7% (inactive)	-3.62% (inactive)	92.3	88.7	-6.8% (inactive)	-4.59% (inactive)
CC1(C)OC(=O)C(=CNc2ccccc2F)C(=O)O1	102	83.5% (inactive)	102% (inactive)	97.6% (inactive)	91.2% (inactive)	-1.11% (inactive)	92.4	91.2	-2.99% (inactive)	2.06% (inactive)
CCn1c(SCC(=O)N2CCOCC2)nc2c(c1=O)SC(C)C2 (stereo not given)	95	112% (inactive)	95% (inactive)	97.3% (inactive)	88% (inactive)	6.23% (inactive)	81.7	88	-7.53% (inactive)	-4.92% (inactive)
N#Cc1c(NC(=O)CSc2nc(N)cc(=O)[nH]2)sc2c1CCCCCC2	104	90% (inactive)	104% (inactive)	59.9% (inactive)	91.5% (inactive)	5.43% (inactive)	86.1	91.5	-0.66% (inactive)	-10% (inactive)
COc1ccc(C2C3=C(CC(C)(C)CC3=O)Oc3ncn4nc(-c5cccnc5)nc4c32)cc1 (stereo not given)	96	84.5% (inactive)	96% (inactive)	108% (inactive)	105% (inactive)	14.3% (inactive)	90.9	105	-9.05% (inactive)	0% (inactive)
